We go through one compound from ChEMBL document CHEMBL4382197, “Discovery of QCA570 as an Exceptionally Potent and Efficacious Proteolysis Targeting Chimera (PROTAC) Degrader of the Bromodomain and Extra-Terminal (BET) Proteins Capable of Inducing Complete and Durable Tumor Regression” (J Med Chem, 2018).

SMILES strings stand for the structures. The source made the active and inactive calls. The rule behind the calls is not given here. A value given as a limit tells only on which side of the number the result lay.

The target in data set [1] is Protein cereblon/Eukaryotic peptide chain release factor GTP-binding subunit ERF3A/Cullin-4A (Homo sapiens) (UniProt Q96SW2+Q13619+P15170). Kind of data set: Induction of Cereblon/Cullin 4A-mediated-GSPT1 degradation in human RS4:11 cells at 0.01 to 10 nM after 3 hrs by Western blot analysis. In kind it is cell-based.
The subject of data set [2] is RS4-11. The experiment in a line: Growth inhibition of human RS4:11 cells after 96 hrs by CCK8 assay. In kind it is functional, cell-based. The note with it: RS4-11, 96 h. On the technique in general: Tetrazolium dyes change colour on reduction, which living cells bring about.
In data set [3] the test system is MV4-11. Kind of data set: Growth inhibition of human MV4-11 cells after 96 hrs by CCK8 assay. In kind it is functional, cell-based. The note with it: MV4-11, 96 h.
Another data set deals with MOLM-13. Kind of data set: Growth inhibition of human MOLM13 cells after 96 hrs by CCK8 assay. The note with it: MOLM-13, 96 h. Format: functional, cell-based.
Data set [4] deals with T1, Protein cereblon/Bromodomain-containing protein 4/Cullin-4A (Homo sapiens) (UniProt O60885+Q96SW2+Q13619). Kind of data set: Protac activity at cereblon/cullin 4A/BRD4 in human MV4-11 cells assessed as BRD4 degradation at 10 pM after 3 hrs by Western blot analysis. In kind it is cell-based. On the technique in general: In western blotting, separated proteins are transferred to a membrane and probed.

Data set [5] deals with T2, Protein cereblon/Bromodomain-containing protein 2/Cullin-4A (Homo sapiens) (UniProt P25440+Q96SW2+Q13619). Kind of data set: Protac activity at cereblon/cullin 4A/BRD2 in human RS4:11 cells assessed as BRD2 degradation at 30 to 100 pM after 3 hrs by Western blot analysis. In kind it is cell-based.
For data set [6], the target named is T2, Protein cereblon/Bromodomain-containing protein 2/Cullin-4A (Homo sapiens). Kind of data set: Protac activity at cereblon/cullin 4A/BRD2 in human RS4:11 cells assessed as BRD2 degradation at 0.5 nM after 3 hrs by Western blot analysis. In kind it is cell-based.
Data set [7] concerns the target T3, Protein cereblon/Bromodomain-containing protein 3/Cullin-4A (Homo sapiens) (UniProt Q15059+Q96SW2+Q13619). Kind of data set: Protac activity at cereblon/cullin 4A/BRD3 in human RS4:11 cells assessed as BRD3 degradation at 0.5 nM after 3 hrs by Western blot analysis. Format: cell-based.
The target in data set [8] is T1, Protein cereblon/Bromodomain-containing protein 4/Cullin-4A (Homo sapiens). The experiment in a line: Protac activity at cereblon/cullin 4A/BRD4 in human RS4:11 cells assessed as BRD4 degradation at 0.5 nM after 3 hrs by Western blot analysis. Format: cell-based.
Data set [9] has the same target. The experiment in a line: Protac activity at cereblon/cullin 4A/BRD4 in human RS4:11 cells assessed as BRD4 degradation at 0.5 nM after 3 hrs in presence of lenalidomide by Western blot analysis. In kind it is cell-based. In outline: (§1)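 RS4;11 cells were pre-treated for 2 h with DMSO, lenalidomide (10 μM), MLN4924 (1 μM) or MG-132 (20 μM). The degrader was then added at 0.5 nM for 3 h. Lysates were immunoblotted for BRD2, BRD3 and BRD4, with GAPDH as loading control.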

The target is the same in data set [10]. The experiment in a line: Protac activity at cereblon/cullin 4A/BRD4 in human RS4:11 cells assessed as BRD4 degradation at 0.5 nM after 3 hrs in presence of neddylation inhibitor MLN4924 by Western blot analysis. In kind it is cell-based. Put shortly: as §1
For data set [11], the target named is T3, Protein cereblon/Bromodomain-containing protein 3/Cullin-4A (Homo sapiens). The experiment in a line: Protac activity at cereblon/cullin 4A/BRD3 in human RS4:11 cells assessed as BRD3 degradation at 0.5 nM after 3 hrs in presence of proteasome inhibitor MG132 by Western blot analysis. Format: cell-based. In outline: as §1
Data set [12] deals with MV4-11. The experiment in a line: Induction of apoptosis in human MV4-11 cells at 0.1 to 10 uM after 48 hrs by Annexin V/propidium iodine-double staining-based flow cytometry. Format: functional, cell-based.
The test system of data set [13] is MV4-11. Kind of data set: Induction apoptosis in human MV4-11 cells assessed as caspase-3 activation at 0.3 nM after 24 hrs by Western blot analysis. Format: functional, cell-based. Put shortly: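 Cells (1.5–2×10^6/well) were treated for 24 h, washed in cold PBS and lysed in RIPA with protease inhibitors. 20 µg lysate was run on 4–20% or 4–12% gels and transferred to PVDF. Blots were probed for cleaved PARP and cleaved caspase 3, with GAPDH as loading control. Detection by ECL.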

The next data set deals with Mus musculus. Kind of data set: In vivo Protac activity at cereblon/cullin/BRD4 in tumor of human RS4:11 cells xenografted in SCID mouse assessed as reduction in BRD4 protein expression at 1 to 5 mg/kg, iv administered as single dose and measured at 24 hrs post dose by Western blot analysis. In kind it is functional, organism-based. In outline: (§2)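 SCID mice bearing subcutaneous RS4;11 tumors were given a single intravenous dose of 1 or 5 mg/kg. Tumors were harvested at 1, 6 and 24 h, two mice per time point. Tissue was ground in liquid nitrogen and lysed in CST buffer with protease inhibitors. 20 µg lysate per lane was probed for BRD2, BRD3, BRD4, c-Myc and cleaved PARP, with GAPDH as loading control.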
(In general: Xenograft models place foreign cells or tissue in a host animal.)

Data set [14] can be described thus: Drug uptake in plasma of SCID mouse xenografted with human RS4:11 cells at 5 mg/kg, iv measured at 6 hrs by LC-MS/MS analysis. In kind it is ADME, organism-based. The note with it: in vivo, BLD = below limit of detection. In outline: (§3)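 Female SCID mice with RS4;11 tumors received a single 5 mg/kg intravenous dose in 20% PCP/80% PBS. Plasma (heparin) and tissues were taken at 1, 3 and 6 h, one mouse per time point in duplicate. Plasma was precipitated with acetonitrile containing internal standard. Tissues were homogenized 5:1 in 20% acetonitrile. Quantified by LC-MS/MS against spiked plasma standards (2–2000 ng/mL); values in ng/ml or ng/g.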

Data set [15] can be described thus: Drug uptake in liver of SCID mouse xenografted with human RS4:11 cells at 5 mg/kg, iv measured at 6 hrs by LC-MS/MS analysis. In kind it is ADME, organism-based. The settings on record: in vivo, BLD = below limit of detection. In outline: as §3
The nature of data set [16]: Drug uptake in kidney of SCID mouse xenografted with human RS4:11 cells at 5 mg/kg, iv measured at 6 hrs by LC-MS/MS analysis. In kind it is ADME, organism-based. The settings on record: in vivo, BLD = below limit of detection. Put shortly:
as §3

Data set [17] has as its system RS4-11. Kind of data set: Antitumor activity against human RS4:11 cells xenografted in SCID mouse assessed tumor growth inhibition at 5 mg/kg, iv administered weekly. In kind it is functional, organism-based. In outline:
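RS4;11 xenografts: 5×10^6 cells in 50% Matrigel injected subcutaneously on the dorsal side of SCID mice, one tumor per mouse. Randomized to treatment or vehicle at ~100 mm3. Intravenous dosing on several schedules, including 3 times per week for 3 weeks and weekly. Volume = L × W2/2; body weight tracked.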

Data set [18] in a line: Toxicity in SCID mouse xenografted with human RS4:11 cells assessed weight loss at 1 to 5 mg/kg, iv administered 3 times per week for 3 weeks. In kind it is organism-based. The settings on record: in vivo, 504 h. Put shortly:
(§4)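 SCID mice received a subcutaneous dorsal implant of 5×10^6 RS4;11 cells in 50% Matrigel, one tumor per mouse. Mice were randomized at ~100 mm3 into treatment or vehicle groups. Doses were 1, 2.5 or 5 mg/kg three times weekly for 3 weeks, with body weight and signs of toxicity monitored.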

A short description of data set [19]: Toxicity in SCID mouse xenografted with human RS4:11 cells at 1 to 5 mg/kg, iv administered 3 times per week for 3 weeks. Format: organism-based. The note with it: in vivo, 504 h. Put shortly: as §4
In data set [20] the test system is MV4-11. The experiment in a line: Induction of apoptosis in human MV4-11 cells at 1 nM after 24 hrs by Annexin V/propidium iodine-double staining-based flow cytometry relative to control. Format: functional. In outline: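 Leukemia cells were treated for 24 h or 48 h at the indicated concentrations. They were then collected, washed in cold PBS and stained with Annexin V and propidium iodide. Apoptotic fraction was measured by flow cytometry.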

In data set [21] the test system is RS4-11. Kind of data set: Antitumor activity against human RS4:11 cells xenografted in SCID mouse assessed as induction of apoptosis by measuring PARP cleavage at 1 to 5 mg/kg, iv administered as single dose and measured at 1 to 24 hrs post dose by Western blot analysis. Format: functional, organism-based. In outline:
as §2

T3 sequence (Q13619 whole entry, looked up): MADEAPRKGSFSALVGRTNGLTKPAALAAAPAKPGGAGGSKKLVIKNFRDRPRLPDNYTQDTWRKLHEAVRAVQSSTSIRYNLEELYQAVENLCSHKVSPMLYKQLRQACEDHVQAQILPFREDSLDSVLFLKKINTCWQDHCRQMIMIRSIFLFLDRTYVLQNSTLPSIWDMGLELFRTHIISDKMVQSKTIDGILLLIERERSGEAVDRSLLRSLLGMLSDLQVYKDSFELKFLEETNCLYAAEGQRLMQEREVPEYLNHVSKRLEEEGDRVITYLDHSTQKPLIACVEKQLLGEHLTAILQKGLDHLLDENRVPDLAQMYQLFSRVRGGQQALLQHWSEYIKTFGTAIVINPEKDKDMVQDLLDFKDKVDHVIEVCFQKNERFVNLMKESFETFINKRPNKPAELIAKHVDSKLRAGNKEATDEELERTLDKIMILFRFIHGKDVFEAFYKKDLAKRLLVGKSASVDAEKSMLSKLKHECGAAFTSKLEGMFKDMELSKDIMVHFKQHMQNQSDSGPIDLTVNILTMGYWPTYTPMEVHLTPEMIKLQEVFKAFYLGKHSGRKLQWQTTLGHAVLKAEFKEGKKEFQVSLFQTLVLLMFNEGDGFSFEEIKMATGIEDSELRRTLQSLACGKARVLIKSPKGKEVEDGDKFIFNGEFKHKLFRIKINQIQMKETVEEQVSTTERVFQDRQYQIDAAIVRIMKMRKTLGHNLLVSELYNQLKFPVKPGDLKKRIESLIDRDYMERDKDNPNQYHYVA
T3 sequence (Q15059 whole entry, looked up): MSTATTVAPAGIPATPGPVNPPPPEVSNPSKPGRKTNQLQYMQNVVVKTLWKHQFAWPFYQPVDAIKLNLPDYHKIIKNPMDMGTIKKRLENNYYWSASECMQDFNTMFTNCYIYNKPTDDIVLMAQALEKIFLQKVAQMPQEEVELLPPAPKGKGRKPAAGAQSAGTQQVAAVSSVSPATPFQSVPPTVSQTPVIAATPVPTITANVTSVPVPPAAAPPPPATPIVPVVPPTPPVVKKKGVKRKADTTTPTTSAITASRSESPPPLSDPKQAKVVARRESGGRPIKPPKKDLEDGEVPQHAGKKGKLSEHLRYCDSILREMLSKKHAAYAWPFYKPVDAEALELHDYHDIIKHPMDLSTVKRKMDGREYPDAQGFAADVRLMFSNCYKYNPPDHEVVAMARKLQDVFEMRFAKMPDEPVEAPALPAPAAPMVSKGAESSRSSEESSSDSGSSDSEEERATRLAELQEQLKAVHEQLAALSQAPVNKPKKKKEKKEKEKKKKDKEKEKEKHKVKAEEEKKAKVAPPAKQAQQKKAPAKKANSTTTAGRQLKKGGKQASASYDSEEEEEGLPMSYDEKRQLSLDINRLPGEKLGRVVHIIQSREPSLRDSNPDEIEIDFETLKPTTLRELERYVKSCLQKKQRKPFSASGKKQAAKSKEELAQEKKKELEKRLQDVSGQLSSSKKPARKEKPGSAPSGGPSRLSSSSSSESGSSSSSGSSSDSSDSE
T3 sequence (Q96SW2 whole entry, looked up): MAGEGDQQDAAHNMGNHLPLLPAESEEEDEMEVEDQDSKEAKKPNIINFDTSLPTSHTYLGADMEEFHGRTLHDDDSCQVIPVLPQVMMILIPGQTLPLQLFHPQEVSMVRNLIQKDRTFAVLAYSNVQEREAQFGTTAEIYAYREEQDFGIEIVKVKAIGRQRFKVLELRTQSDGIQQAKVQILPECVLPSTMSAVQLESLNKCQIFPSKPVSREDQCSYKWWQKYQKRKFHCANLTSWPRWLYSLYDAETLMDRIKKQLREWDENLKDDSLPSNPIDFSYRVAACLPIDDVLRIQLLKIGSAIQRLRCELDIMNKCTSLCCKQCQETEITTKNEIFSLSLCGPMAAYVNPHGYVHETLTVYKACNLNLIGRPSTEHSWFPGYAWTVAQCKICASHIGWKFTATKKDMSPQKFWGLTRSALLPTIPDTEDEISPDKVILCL
T2 sequence (P25440 whole entry, looked up): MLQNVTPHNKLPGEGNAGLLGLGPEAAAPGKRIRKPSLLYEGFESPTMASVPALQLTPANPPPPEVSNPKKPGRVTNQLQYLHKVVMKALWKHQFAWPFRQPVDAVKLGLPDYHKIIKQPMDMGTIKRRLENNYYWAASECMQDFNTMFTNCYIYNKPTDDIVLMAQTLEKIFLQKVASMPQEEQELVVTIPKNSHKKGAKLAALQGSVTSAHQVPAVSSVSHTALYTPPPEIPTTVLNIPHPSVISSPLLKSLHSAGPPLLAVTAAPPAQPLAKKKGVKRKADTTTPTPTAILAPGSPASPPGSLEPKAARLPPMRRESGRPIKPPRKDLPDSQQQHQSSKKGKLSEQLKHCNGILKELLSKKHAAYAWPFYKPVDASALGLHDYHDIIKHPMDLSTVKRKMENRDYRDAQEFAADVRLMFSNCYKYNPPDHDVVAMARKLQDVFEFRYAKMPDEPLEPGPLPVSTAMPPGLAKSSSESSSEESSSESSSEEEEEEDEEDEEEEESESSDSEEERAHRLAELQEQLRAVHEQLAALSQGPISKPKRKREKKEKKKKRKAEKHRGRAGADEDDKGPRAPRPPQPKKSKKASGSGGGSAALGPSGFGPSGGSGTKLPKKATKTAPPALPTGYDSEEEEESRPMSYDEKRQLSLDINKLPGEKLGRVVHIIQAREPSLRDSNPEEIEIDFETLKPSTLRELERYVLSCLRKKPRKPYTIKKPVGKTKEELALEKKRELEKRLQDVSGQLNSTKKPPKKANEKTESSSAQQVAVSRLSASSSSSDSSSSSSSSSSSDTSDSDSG
T2 sequence (Q13619 whole entry, looked up): as the sequence (Q13619 whole entry, looked up) above
T2 sequence (Q96SW2 whole entry, looked up): as the sequence (Q96SW2 whole entry, looked up) above
Sequence of Protein cereblon/Eukaryotic peptide chain release factor GTP-binding subunit ERF3A/Cullin-4A (Homo sapiens) (P15170 whole entry, looked up): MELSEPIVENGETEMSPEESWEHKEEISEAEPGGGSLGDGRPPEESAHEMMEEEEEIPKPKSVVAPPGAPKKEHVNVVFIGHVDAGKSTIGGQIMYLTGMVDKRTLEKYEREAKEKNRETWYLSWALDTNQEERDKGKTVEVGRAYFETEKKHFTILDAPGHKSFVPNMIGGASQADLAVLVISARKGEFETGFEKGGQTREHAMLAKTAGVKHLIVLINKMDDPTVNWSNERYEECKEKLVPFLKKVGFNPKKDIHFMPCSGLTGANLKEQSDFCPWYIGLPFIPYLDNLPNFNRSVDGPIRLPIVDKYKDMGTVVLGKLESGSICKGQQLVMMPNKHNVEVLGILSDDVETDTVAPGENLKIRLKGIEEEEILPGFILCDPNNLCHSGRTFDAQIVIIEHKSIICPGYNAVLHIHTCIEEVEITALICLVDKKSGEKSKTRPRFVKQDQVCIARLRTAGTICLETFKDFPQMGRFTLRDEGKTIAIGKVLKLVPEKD
Sequence of Protein cereblon/Eukaryotic peptide chain release factor GTP-binding subunit ERF3A/Cullin-4A (Homo sapiens) (Q13619 whole entry, looked up): as the sequence (Q13619 whole entry, looked up) above
Sequence of Protein cereblon/Eukaryotic peptide chain release factor GTP-binding subunit ERF3A/Cullin-4A (Homo sapiens) (Q96SW2 whole entry, looked up): as the sequence (Q96SW2 whole entry, looked up) above

Turning to `Cc1nnc2n1Cc1sc(C#Cc3cnn(CCCC#Cc4cccc5c4CN(C4CCC(=O)NC4=O)C5=O)c3)c(Cc3ccccc3)c1OC2` (stereo not drawn), the result in data set [1], in data set [9], in data set [10] and in data set [11] was inactive. The results for the half-maximal inhibitory concentration (IC50) with RS4-11 [2], in the data set on MV4-11 [3] and in the data set on MOLM-13 were 0.032 nM, 0.0083 nM and 0.062 nM, respectively. The result (in data set [4]; in data set [5]; in data set [6]; in [7]; in data set [8]; in the data set with MV4-11 [12]) was Active. Also, the outcome in the data set with MV4-11 [13], in the data set with Mus musculus and with RS4-11 [21] was Active. The Cp entry in data set [14] is “Bld”. Besides, the Drug uptake entry in [15] and in [16] was “Bld” throughout. In addition, the TGI entry with RS4-11 [17] was “Active”. Further, the results for the Activity result (in data set [18]; in [19]; in the data set with MV4-11 [20]) were “Non-Toxic”, “Non-Toxic” and above 60%, respectively.

The IC50 is the midpoint of a concentration-inhibition curve.
